Reference: ChEMBL document CHEMBL1122987, “Synthesis and central dopaminergic effects of N-(4,6-dimethyl-2-pyridinyl)benzamides” (1985)

Columns and labels:
Mus musculus [1] = organism: Mus musculus; experiment: Antipsychotic effect was tested against motility scores in naive mice at a control value of 815; assay type: functional
Mus musculus [2] = organism: Mus musculus; experiment: Antipsychotic effect was tested against motility scores in reserpinized mice at a control value of 11; assay type: functional
Rattus norvegicus [3] = organism: Rattus norvegicus; experiment: Compound Evaluated for the homovanillic acid levels of rats limbic system by 12 determinations; assay type: functional
How it was run: (§1)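 Male Wistar C.F. rats (200 ± 20 g); limbic system dissected 5 h post-dose, HVA extracted and determined by fluorimetry (µg/g tissue). Vehicle controls received acacia gum aqueous suspension; means ± SEM, Student's t test.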

Mus musculus [4] = organism: Mus musculus; experiment: Motility of the Compound was tested against number of interrupted beams in 1 hr in reserpine & apomorphine treated mice by 14 determinations; assay type: functional
How it was run: (§2)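 Mice reserpinized (10 mg/kg ip), then apomorphine 2 mg/kg ip given 20 h later; benzamide dosed 1 h before apomorphine. Individual photocell beam interruptions recorded for 60 min after apomorphine. Controls received acacia gum aqueous suspension; means ± SEM, Student's t test vs controls.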

Mus musculus [5] = organism: Mus musculus; experiment: Motility against number of interrupted beams in 1 hour in naive mice by 13 determinations; assay type: functional
Rattus norvegicus [6] = organism: Rattus norvegicus; experiment: Compound Evaluated for the homovanillic acid levels of rats corpus striata by 12 determinations; assay type: functional
How it was run: (§3)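 Male Wistar C.F. rats (200 ± 20 g); corpus striatum removed 5 h after dosing, HVA extracted from tissue and measured fluorimetrically, expressed as µg/g. Controls got acacia gum suspension; means ± SEM, Student's t test vs controls.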

Mus musculus [7] = organism: Mus musculus; experiment: Motility of the Compound was tested against number of interrupted beams in 1 hour in reserpine treated mice by 8 determinations; assay type: functional
Rattus norvegicus [8] = organism: Rattus norvegicus; experiment: Compound was evaluated for the homovanillic acid levels of rats Corpus striata by 7 determinations; assay type: functional; how it was run: as §3
Mus musculus [9] = organism: Mus musculus; experiment: Motility against number of interrupted beams in 1 hr in reserpine & apomorphine treated mice by 11 determinations; assay type: functional; how it was run: as §2
Rattus norvegicus [10] = organism: Rattus norvegicus; experiment: Compound was evaluated for the homovanillic acid levels of rats limbic system by 6 determinations; assay type: functional; how it was run: as §1
Mus musculus [11] = organism: Mus musculus; experiment: Motility against number of interrupted beams in 1 hour in naive mice by 10 determinations; assay type: functional
Rattus norvegicus [12] = organism: Rattus norvegicus; experiment: Compound was evaluated for the homovanillic acid levels of rats limbic system by 8 determinations; assay type: functional; how it was run: as §1
Mus musculus [13] = organism: Mus musculus; experiment: Motility of the Compound was tested against number of interrupted beams in 1 hour in naive mice by 10 determinations; assay type: functional
Mus musculus [14] = organism: Mus musculus; experiment: Motility of the Compound was tested against number of interrupted beams in 1 hr in reserpine & apomorphine treated mice by 12 determinations; assay type: functional; how it was run: as §2
Rattus norvegicus [15] = organism: Rattus norvegicus; experiment: Compound was evaluated for the homovanillic acid levels of rats corpus striata by 7 determinations; assay type: functional; how it was run: as §3
Mus musculus [16] = organism: Mus musculus; experiment: Motility against number of interrupted beams in 1 hour in reserpine treated mice by 4 determinations.; assay type: functional
Mus musculus [17] = organism: Mus musculus; experiment: Motility against number of interrupted beams in 1 hr in reserpine & apomorphine treated mice by 10 determinations; assay type: functional; how it was run: as §2
Rattus norvegicus [18] = organism: Rattus norvegicus; experiment: Compound was evaluated for the homovanillic acid levels of rats limbic system by 7 determinations; assay type: functional; how it was run: as §1
Rattus norvegicus [19] = organism: Rattus norvegicus; experiment: Compound was evaluated for the homovanillic acid levels of rats corpus striata by 11 determinations; assay type: functional; how it was run: as §3
Mus musculus [20] = organism: Mus musculus; experiment: Antipsychotic effect was tested against motility scores in reserpinized mice at a control value of 11; toxic; assay type: functional, organism-based
Mus musculus [21] = organism: Mus musculus; experiment: Motility against number of interrupted beams in 1 hour in reserpine treated mice by 4 determinations; assay type: functional
Mus musculus [22] = organism: Mus musculus; experiment: Motility against number of interrupted beams in 1 hr in reserpine & apomorphine treated mice by 9 determinations; assay type: functional; how it was run: as §2
Mus musculus [23] = organism: Mus musculus; experiment: Motility against number of interrupted beams in 1 hour in naive mice by 9 determinations; assay type: functional
Mus musculus [24] = organism: Mus musculus; experiment: Motility against number of interrupted beams in 1 hour in reserpine treated mice by 9 determinations.; assay type: functional
Rattus norvegicus [25] = organism: Rattus norvegicus; experiment: Compound was evaluated for the homovanillic acid levels of rats corpus striata by 14 determinations; assay type: functional; how it was run: as §3
Mus musculus [26] = organism: Mus musculus; experiment: Motility against number of interrupted beams in 1 hr in reserpine & apomorphine treated mice by 21 determinations; assay type: functional; how it was run: as §2
Rattus norvegicus [27] = organism: Rattus norvegicus; experiment: Compound was evaluated for the homovanillic acid levels of rats limbic system by 15 determinations; assay type: functional; how it was run: as §1
Rattus norvegicus [28] = organism: Rattus norvegicus; experiment: Compound was evaluated for the homovanillic acid levels of rats corpus striata by 18 determinations; assay type: functional; how it was run: as §3
Mus musculus [29] = organism: Mus musculus; experiment: Motility against number of interrupted beams in 1 hour in reserpine treated mice by 13 determinations; assay type: functional
Rattus norvegicus [30] = organism: Rattus norvegicus; experiment: Compound was evaluated for the homovanillic acid levels of rats limbic system by 17 determinations; assay type: functional; how it was run: as §1
Mus musculus [31] = organism: Mus musculus; experiment: Motility against number of interrupted beams in 1 hour in naive mice by 15 determinations; assay type: functional

Structure (SMILES)	Motility (Mus musculus [1])	Motility (Mus musculus [2])	other results
CCN(C(=O)c1ccc(F)cc1)c1cc(C)cc(C)n1	965	29	
COc1ccccc1C(=O)Nc1cc(C)cc(C)n1	646	7	
COc1ccc(Cl)cc1C(=O)Nc1cc(C)cc(C)n1	748	19	
CCOc1ccc(C(=O)Nc2cc(C)cc(C)n2)cc1	552	4	
COc1ccc(C(=O)Nc2cc(C)cc(C)n2)cc1	456	0	
Cc1cc(C)nc(NC(=O)c2cccc(N)c2)c1	652	4	
CCCN(C(=O)c1ccccc1)c1cc(C)cc(C)n1	780	8	
Cc1cc(C)nc(NC(=O)c2ccccc2)c1	450	83	HVA level (Rattus norvegicus [3]): 0.297 µg/g; Motility (Mus musculus [4]): 642; Motility (Mus musculus [5]): 427; HVA level (Rattus norvegicus [6]): 0.504 µg/g; Motility (Mus musculus [7]): 85.1
CCN1CCCC1CNC(=O)c1cc(S(=O)(=O)CC)ccc1OC (stereo unspecified) [SULTOPRIDE]			HVA level (Rattus norvegicus [8]): 1.898 µg/g; Motility (Mus musculus [9]): 152; HVA level (Rattus norvegicus [10]): 0.493 µg/g; Motility (Mus musculus [11]): 135
CC(=O)Nc1ccc(C(=O)Nc2cc(C)cc(C)n2)cc1	522	12	
CC(=O)Nc1cccc(C(=O)Nc2cc(C)cc(C)n2)c1	777	8	
Cc1cc(C)nc(NC(=O)c2ccccc2O)c1	747	0	
Cc1cc(C)nc(NC(=O)c2ccc([N+](=O)[O-])cc2)c1	746	0	
COc1cccc(C(=O)Nc2cc(C)cc(C)n2)c1	822	0	
Cc1cc(C)nc(NC(=O)c2ccc(Br)cc2)c1	797	0	
CSc1ccc(C(=O)Nc2cc(C)cc(C)n2)cc1	770	0	

Structure (SMILES)	Motility (Mus musculus [1])	Motility (Mus musculus [2])	other results
CCS(=O)(=O)c1ccc(OC)c(C(=O)Nc2cc(C)cc(C)n2)c1	841	16	
Cc1cc(C)nc(NC(=O)c2cccc(C(F)(F)F)c2)c1	661	4	
CCN(CC)CCNC(=O)c1cc(Cl)c(N)cc1OC [METOCLOPRAMIDE]			HVA level (Rattus norvegicus [12]): 0.618 µg/g; Motility (Mus musculus [13]): 126; Motility (Mus musculus [14]): 63; HVA level (Rattus norvegicus [15]): 2.531 µg/g
Cc1cc(C)nc(NC(=O)c2ccc(N)cc2)c1	337	9	Motility (Mus musculus [16]): 0; Motility (Mus musculus [17]): 385; Motility (Mus musculus [11]): 439; HVA level (Rattus norvegicus [18]): 0.268 µg/g; HVA level (Rattus norvegicus [19]): 0.308 µg/g
CCN(C(=O)c1ccccc1)c1cc(C)cc(C)n1	914	31	
Cc1cc(C)nc(N(C)C(=O)c2ccccc2)c1	796		Motility (Mus musculus [20]): Toxic
Cc1cccc(C(=O)Nc2cc(C)cc(C)n2)c1	505	0	
COc1ccc(S(C)(=O)=O)cc1C(=O)Nc1cc(C)cc(C)n1	755	2	
Cc1cc(C)nc(NC(=O)c2cccc([N+](=O)[O-])c2)c1	634	15	
Cc1cc(C)nc(NC(=O)c2cccc(Br)c2)c1	826	21	
Cc1cc(C)nc(NC(=O)c2ccccc2Cl)c1	875	4	
Cc1cc(C)nc(NC(=O)c2ccc(F)cc2)c1	291	113	Motility (Mus musculus [21]): 118.2; Motility (Mus musculus [22]): 491; Motility (Mus musculus [23]): 299; HVA level (Rattus norvegicus [15]): 0.667 µg/g; HVA level (Rattus norvegicus [18]): 0.194 µg/g
Cc1cc(C)nc(NC(=O)c2ccc(Cl)cc2)c1	630	72	Motility (Mus musculus [24]): 73.4; Motility (Mus musculus [11]): 619; HVA level (Rattus norvegicus [25]): 0.644 µg/g; Motility (Mus musculus [26]): 577; HVA level (Rattus norvegicus [27]): 0.355 µg/g
Cc1cc(C)nc(NC(=O)c2cccc(Cl)c2)c1	617	52	HVA level (Rattus norvegicus [28]): 0.396 µg/g; Motility (Mus musculus [29]): 41.2; Motility (Mus musculus [9]): 727; HVA level (Rattus norvegicus [30]): 0.141 µg/g; Motility (Mus musculus [31]): 577
CCN(C(=O)c1cccc(Cl)c1)c1cc(C)cc(C)n1	941	21	
